# An excerpt weighted towards active compounds, which were near 2.3% of everything screened.
# Mcl1-Noxa inh – disrupts binding of human Mcl-1 to Noxa peptide; inhibition, % at 21.7 µM; AID 1022; Q07820; 220,000 compounds, 1.5% hits; TR-FRET Mcl-1/Noxa peptide binding, 2 h;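 active = compounds that cut the protein-peptide binding signal by more than 50% relative to plate controls in a single-dose test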;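 note: His-tagged Mcl-1 with rhodamine Noxa BH3 peptide and terbium anti-His antibody; 0% = Mcl-1 plus Noxa peptide wells and 100% = peptide-only wells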
# Target sequence (Q07820 whole entry, looked up): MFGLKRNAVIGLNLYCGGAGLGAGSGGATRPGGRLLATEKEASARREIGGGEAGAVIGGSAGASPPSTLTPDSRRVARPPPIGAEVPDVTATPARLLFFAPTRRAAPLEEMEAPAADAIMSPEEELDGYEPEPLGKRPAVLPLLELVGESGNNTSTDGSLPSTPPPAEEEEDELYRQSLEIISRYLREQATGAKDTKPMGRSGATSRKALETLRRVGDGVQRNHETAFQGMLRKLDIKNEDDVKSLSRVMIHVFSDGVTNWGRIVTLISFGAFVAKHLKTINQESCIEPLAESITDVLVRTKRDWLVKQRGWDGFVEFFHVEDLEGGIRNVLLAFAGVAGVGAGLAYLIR
# MCL1 BIM primary – inhibitors of human MCL1 binding to BIM-BH3 peptide; 320,000 compounds, 0.68% hits; GST-MCL1 / FITC-Bim-BH3 fluorescence polarization; Q07820; inhibition, % at 10.9 µM;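 active = inhibition above the mean inhibition of all tested compounds plus 3 SD, set per campaign, cut at about 40% in these data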;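 note: 0% = DMSO wells and 100% = unlabeled Bim-BH3 peptide control; higher means more loss of mP so more displacement of Bim peptide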
# T cell HTS – modulates CD8 T cell binding to vesicles; 2C CD8+ T cell-vesicle binding, flow cytometry; active compounds read low; response (vesicle binding), % at 7 µM; 330,000 compounds, 0.068% hits; AID 2052;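 active = response, share of CD8 T cells binding vesicles, and their 90th percentile fluorescence all below set limits, cut at about 80% in these data, passing the limit was not always enough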;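 note: values below 100% mean blocked vesicle binding to the CD8+ T cells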
#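 Assay system: 2C TCR transgenic mouse naive CD8+ T cells, MACS-purified | Read-out: CD8+ gate FL2 mean fluorescence as % of same-row positive control | Signal: High-throughput flow cytometry with anti-B7-1 and anti-CD8 staining | Timing: Binding step 1.5 h, 37 °C, antibody labelling 20 min, ice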
# Bim-Mcl-1 – human Bim-Mcl-1 interaction inhibition; Q07820; Bead-based flow cytometry, Bim peptide-Mcl-1 binding; inhibition, % at 10 µM; 190,000 compounds, 0.1% hits; AID 1009; in the data active = inhibition above about 40%;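 note: 0% = no compound tracer wells and 100% = peptide blocker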
# DSG3 Ab inh – human desmoglein-3 autoantibody binding inhibition; P32926; DSG3-coupled beads, scFv-anti-DSG3-GFP binding, flow cytometry; active compounds read low; binding (percent of control), % at 10 µM; 310,000 compounds, 0.48% hits;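 active = binding more than 3 SD below its plate's average and above zero; inconclusive = below that plate limit but binding exactly zero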;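 note: hits lower antibody fragment binding to DSG3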
# Mcl1-Bid inh – disrupts binding of human Mcl-1 to Bid peptide; Q07820; TR-FRET Mcl-1/Bid-Dy647 peptide binding, 1536-well; inhibition, % at 21.7 µM; 220,000 compounds, 0.97% hits;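 active = compounds that cut the binding signal by more than half at the single screening dose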;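 note: His-tagged Mcl-1 with europium anti-His antibody binding Bid BH3 peptide; 0% = Mcl-1 plus peptide wells and 100% = peptide-only wells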
# BCLXL inh confirm – Bcl-xL (human) inhibition, MCL1 counter-screen confirmation | GST-Bcl-xL / FITC-Bim BH3 peptide FP binding | 1,700 compounds, 54% hits | inhibition, % at 10.9 µM | shares compounds with MCL1 BIM primary | AID 2166;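 active = inhibition above a cutoff equal to the mean inhibition of all tested compounds plus 3 SD, cut at about 30% in these data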;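 note: 0% = DMSO wells and 100% = unlabeled Bim BH3 control peptide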
# Target sequence (Q07817 whole entry, looked up): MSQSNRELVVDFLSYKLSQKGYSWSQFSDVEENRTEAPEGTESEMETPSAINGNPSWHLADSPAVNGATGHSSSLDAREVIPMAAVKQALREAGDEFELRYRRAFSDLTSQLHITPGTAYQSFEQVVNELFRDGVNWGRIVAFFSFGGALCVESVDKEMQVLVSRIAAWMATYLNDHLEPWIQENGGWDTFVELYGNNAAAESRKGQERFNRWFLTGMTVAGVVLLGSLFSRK
# MCL1 inh confirm – confirmation of human MCL1 and BIM-BH3 interaction inhibitors; AID 2168; shares compounds with MCL1 BIM primary; GST-MCL1 / FITC-Bim-BH3 fluorescence polarization; inhibition, % at 10.9 µM; 1,700 compounds, 61% hits;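 active = inhibition above the average of all tested compounds plus 3 SD, cut at about 40% in these data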;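 note: 0% = DMSO wells and 100% = unlabeled Bim-BH3 control peptide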
# * marks the source's active call; other numbers are inactive results; i = inactive; ? = inconclusive; / = no result shown; + = active, no number.
SMILES,Mcl1-Noxa inh,MCL1 BIM primary,T cell HTS,Bim-Mcl-1,DSG3 Ab inh,Mcl1-Bid inh,BCLXL inh confirm,MCL1 inh confirm
O=C1C=C(c2ccc3cc[nH]c3c2)C[C@@H](c2ccc3c(c2)OCO3)C1,/,10.3,924.4,/,101.2,/,/,/
O=c1c2ccccc2nc2n1CC/C2=C/N1CCN(c2cccc(C(F)(F)F)c2)CC1,20.3,55.6*,364.7,-5.0,96.0,-30.8,19.7,15.9
O=C(COC(=O)Cc1c[nH]c2ccccc12)Nc1cccc(Br)c1,/,/,/,/,94.0,/,/,/
CCOC(=O)C1=C(COC(=O)c2ccc3ccccc3c2O)NC(=O)NC1C (stereo not given),/,87.8*,655.1,/,113.0,/,24.6,23.6
Cc1cccc(C(=O)O[C@@H]2[C@H](Cc3ccccc3)NS(=O)(=O)[C@H]3C[C@@H]4C=C[C@]23O4)c1,/,3.3,206.4,/,/,/,/,/
C=CCn1c(SCC(=O)Nc2cc(C)on2)nnc1-c1ccccc1OC,/,/,0.0,/,?,/,/,/
CC(C)CCOCC1CC2(CC(C)(c3csc(N)n3)OC2=O)C(=O)O1 (stereo not given),-66.2,167.9*,170.7,-7.0,102.6,-21.0,3.3,-4.5
COC(=O)CCC(=O)OC1(C)C(=O)C2=CN(Cc3ccc4c(c3)OCO4)C(c3ccc(OC)cc3)=CC2=C(Br)C1=O (stereo not given),/,5.8,280.8,/,88.7,/,/,/
CCCCc1ccc(NC(=O)Nc2cc(C)nn2C)cc1,/,68.0*,397.7,/,91.5,/,-0.6,5.3
NC(=O)c1c(NC(=O)C2CC=CCC2C(=O)O)sc2c1CCCCC2 (stereo not given),/,40.8*,155.7,/,93.7,/,19.6,20.3
COC(=O)c1ccc(Cn2cnc3c(Cl)ncnc32)cc1,/,/,/,/,114.8,/,/,/
Cc1cccc(NC(=O)CNC(=O)CCc2nc3sc4c(c3c(=O)[nH]2)CCCC4)c1C,/,43.0*,336.1,/,92.8,/,34.3*,67.3*
Cc1ccc(Nc2ccc(N)cc2S(=O)(=O)O)cc1,20.6,35.0,326.2,/,99.5,-27.1,/,/
Cc1cccc(N2C(=O)c3cccc4c(N(C)CCO)ccc(c34)C2=O)c1,-86.2,+,362.4,-1.0,149.0,-5.5,168.8*,+
CC1CCCCN1C(=O)Cn1nnc(-c2cccnc2)n1 (stereo not given),16.2,91.3*,695.0,-2.0,111.5,-9.6,72.9*,110.3*
Nc1ccc(Nc2ccccc2)c(S(=O)(=O)O)c1,41.1,41.5*,207.5,/,94.9,-19.8,47.9*,78.0*
Clc1ccccc1CNCc1ccc2c(c1)OCO2,/,/,/,/,100.3,/,/,/
CCOc1ccc(C(=O)Nc2cccc(C(=O)O)c2)cc1Cl,-0.5,-6.5,308.7,3.0,113.6,-28.5,/,/
Cc1cc(C)c2nc(NC(=O)C3CC(=O)N(Cc4ccco4)C3)sc2c1 (stereo not given),-7.1,4.7,207.8,-1.0,94.1,-3.5,/,/
COc1ccc(NS(=O)(=O)c2ccc(Cl)s2)cn1,9.7,78.1*,99.3,/,100.9,-17.0,72.2*,94.5*
Cc1nc2ccccn2c1C(=O)N/N=C/c1ccc([N+](=O)[O-])o1,39.4,41.1*,94.7,-2.0,95.3,-51.5,24.4,53.7*
Cc1c(C(=O)c2ccc(F)cc2F)c2ccccn2c1CCC#N,/,116.7*,159.5,/,105.2,/,5.3,6.5
Cn1c(=O)c(NCCO)c2c3c(cccc31)C(=O)c1ccccc1-2,-174.2,123.5*,330.5,-2.0,78.1,-20.6,124.9*,128.5*
O=c1cc(-c2ccc(O)c(O)c2)oc2c1ccc1ccccc12,/,44.6*,193.5,/,92.7,/,17.8,44.9*
CCOC(=O)c1c(C)n(-c2ccc(C)cc2)c2c(C(C(C)=O)C(=O)O)c(Br)c(O)c(O)c12 (stereo not given),23.8,9.2,363.0,0.0,108.0,-41.7,/,/
SMILES,Mcl1-Noxa inh,MCL1 BIM primary,T cell HTS,Bim-Mcl-1,DSG3 Ab inh,Mcl1-Bid inh,BCLXL inh confirm,MCL1 inh confirm
CC(=O)Oc1cc2cccc(OC(C)=O)c(=O)c2c(OC(C)=O)c1OC(C)=O,65.8*,104.8*,280.1,3.0,/,-54.6,29.2,35.6
O=C(CCCCn1cnc2c(=S)nc[nH]c21)Nc1ccc(C(=O)O)cc1,/,/,/,/,90.1,/,/,/
O=C(O)CN1C(=O)/C(=C\c2ccccc2OCc2ccc(Cl)cc2Cl)SC1=S,/,55.1*,810.0,/,135.7,/,30.6*,45.4*
Cc1ccc(/C=C/C(=O)OCC(=O)c2ccc3c(c2)NC(=O)CO3)o1,/,/,501.5,/,124.0,/,/,/
Cc1cc(Nc2ccc(Cl)cc2)nc(N)n1,15.2,1.7,577.6,0.0,106.1,-23.7,/,/
Nc1cc(Nc2ccc(Br)cc2)nc(N)n1,13.6,50.3*,170.4,/,103.7,-11.9,43.8*,46.2*
Cn1cc(CN2CCC(C(=O)Nc3cccc(-c4cccc(F)c4)c3)CC2)cn1,/,81.8*,125.5,/,108.5,/,7.8,13.0
CCN1c2ccccc2N(C)C1(C)c1ccccc1 (stereo not given),85.5*,94.2*,141.3,2.0,89.6,29.6,61.3*,97.6*
Cc1ccc(OCC(=O)Nc2ccc3c(c2)C(=O)NC3=O)c(C)c1,/,6.0,517.0,/,90.8,/,/,/
O=C(Cc1cnn(-c2ccccc2)c1)c1ccc(O)c(O)c1O,38.9,64.0*,194.6,-2.0,97.9,-1.0,13.6,39.6
CC(=O)N[C@H]1[C@H]([C@H](O)[C@H](O)CO)O[C@](O)(C(=O)O)C[C@@H]1O,/,/,/,/,100.2,/,/,/
C=C(C)c1cccc(C(C)(C)NC(=O)Nc2ccc(OC)nc2)c1,/,91.0*,188.4,/,103.6,/,56.6*,72.9*
O=C(O)CSc1nc2sc3c(c2c(=O)n1-c1ccccc1)CCC3,27.5,11.9,320.0,/,95.4,-13.8,/,/
CC1OC2(C)OC(=N)C1(C#N)C(C#N)(C#N)C2c1ccccc1 (stereo not given),20.1,86.7*,271.6,-6.0,103.7,-37.9,11.1,7.4
Cn1c(=O)c(NCCc2ccccc2)c2c3c(cccc31)C(=O)c1ccccc1-2,-272.4,+,646.0,2.0,204.1,-4.0,+,+
Cc1ccc(NC(=O)NC2CC(=O)N(c3ccc4c(c3)OCCO4)C2)c(C)c1 (stereo not given),/,2.0,468.9,/,101.7,/,/,/
Cc1cccc(C(=O)NCC(=O)OCC(=O)N(C)CC(=O)Nc2ccc(F)cc2)c1,/,-14.2,257.5,/,102.0,/,/,/
Cc1c(Cl)cccc1NC(=O)CN(C1CCCCC1)S(C)(=O)=O,/,-2.3,263.8,/,105.7,/,/,/
N#Cc1nc(Nc2cccc(Cl)c2)c2ncn(C3CCCC3)c2n1,/,4.5,218.0,/,105.0,/,/,/
COc1ccc(/C=N/NC(=O)c2nn(-c3ccccc3)c(=O)c3c(N)scc23)cc1,54.7*,41.0*,163.7,-1.0,/,-36.1,12.1,1.5
